Experimental data published in ChEMBL document CHEMBL2412952, “2-Substituted 4-hydroxybutanamides as potential inhibitors of γ-aminobutyric acid transporters mGAT1-mGAT4: synthesis and biological evaluation” (Bioorg Med Chem, 2013).
Active and inactive are the calls of the source.

Tests used:
Mus musculus [1] = test: Neurotoxicity in albino Swiss CD-1 mouse assessed as motor impairment at 30 mg/kg, ip after 30 mins by rotarod test; type: toxicity, organism-based; parameters: dose 30 mg/kg, route intraperitoneal; details: in vivo, 0.5 h
In short: (§1)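 CD-1 mice trained 3 days on a 2 cm rotarod at 18 rpm, then tested ≥24 h later, 30 min after ip dosing, at 6, 18 and 24 rpm. Failure to stay on for 1 min counted as impairment (fallers/tested; Fisher's exact); mean time on rod also recorded (ANOVA/Dunnett); 8 mice per group.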

Mus musculus [2] = test: Neurotoxicity in albino Swiss CD-1 mouse assessed as mean time spent on the rotarod with 24 rpm at 30 mg/kg, ip after 30 mins by rotarod test (reference value: 60.0 +/- 0.0 seconds); type: toxicity, organism-based; parameters: dose 30 mg/kg, route intraperitoneal; details: in vivo, 0.5 h; in short: as §1
Mus musculus [3] = test: Neurotoxicity in albino Swiss CD-1 mouse assessed as mean time spent on the rotarod with 18 rpm at 30 mg/kg, ip after 30 mins by rotarod test (reference value: 60.0 +/- 0.0 seconds); type: toxicity, organism-based; parameters: dose 30 mg/kg, route intraperitoneal; details: in vivo, 0.5 h; in short: as §1
Mus musculus [4] = test: Neurotoxicity in albino Swiss CD-1 mouse assessed as mean time spent on the rotarod with 6 rpm at 30 mg/kg, ip after 30 mins by rotarod test (reference value: 60.0 +/- 0.0 seconds); type: toxicity, organism-based; parameters: dose 30 mg/kg, route intraperitoneal; details: in vivo, 0.5 h; in short: as §1
Mus musculus [5] = test: Antinociceptive activity against formalin-induced inflammatory pain in albino Swiss CD-1 mouse assessed as duration of licking response at 30 mg/kg, ip administered 30 mins prior to formalin challenge measured for 15 to 30 mins (reference value: 111.6 +/- 17.1 seconds); type: functional; details: route intraperitoneal
In short: (§2)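 Male CD-1 mice, 18–25 g, 6–12 per dose; compound suspended in 0.5% methylcellulose, given ip 30 min before 20 µl of 5% formalin intraplantar into right hind paw. Time spent licking the injected paw scored blind at 0–5 min and 15–30 min. Reduction versus vehicle-treated mice; ED50 by log-probit; mean ± SEM, ANOVA/Dunnett or t-test.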

Mus musculus [6] = test: Antinociceptive activity against formalin-induced inflammatory pain in albino Swiss CD-1 mouse assessed as duration of licking response at 15 mg/kg, ip administered 30 mins prior to formalin challenge measured for 15 to 30 mins (reference value: 111.6 +/- 17.1 seconds); type: functional; details: route intraperitoneal; in short: as §2
Mus musculus [7] = test: Antinociceptive activity against formalin-induced inflammatory pain in albino Swiss CD-1 mouse assessed as duration of licking response at 7.5 mg/kg, ip administered 30 mins prior to formalin challenge measured for 15 to 30 mins (reference value: 111.6 +/- 17.1 seconds); type: functional; details: route intraperitoneal; in short: as §2
Mus musculus [8] = test: Antinociceptive activity against formalin-induced inflammatory pain in albino Swiss CD-1 mouse assessed as duration of licking response at 30 mg/kg, ip administered 30 mins prior to formalin challenge measured up to 5 mins (reference value: 55.4 +/- 6.6 seconds); type: functional; details: route intraperitoneal; in short: as §2
Mus musculus [9] = test: Antinociceptive activity against formalin-induced inflammatory pain in albino Swiss CD-1 mouse assessed as duration of licking response at 15 mg/kg, ip administered 30 mins prior to formalin challenge measured up to 5 mins (reference value: 55.4 +/- 6.6 seconds); type: functional; details: route intraperitoneal; in short: as §2
Mus musculus [10] = test: Antinociceptive activity against formalin-induced inflammatory pain in albino Swiss CD-1 mouse assessed as duration of licking response at 7.5 mg/kg, ip administered 30 mins prior to formalin challenge measured up to 5 mins (reference value: 55.4 +/- 6.6 seconds); type: functional; details: route intraperitoneal; in short: as §2
Mus musculus [11] = test: Analgesic activity in albino Swiss CD-1 mouse assessed as reduction in formalin-induced inflammatory pain at 30 mg/kg, ip administered 30 mins prior to formalin challenge measured for 15 to 30 mins relative to control; type: functional; parameters: scale not given: the % may be the effect or the level left; details: route intraperitoneal; in short: as §2
Mus musculus [12] = test: Analgesic activity in albino Swiss CD-1 mouse assessed as reduction in formalin-induced inflammatory pain at 15 mg/kg, ip administered 30 mins prior to formalin challenge measured for 15 to 30 mins relative to control; type: functional; parameters: scale not given: the % may be the effect or the level left; details: route intraperitoneal; in short: as §2
Mus musculus [13] = test: Analgesic activity in albino Swiss CD-1 mouse assessed as reduction in formalin-induced inflammatory pain at 15 mg/kg, ip administered 30 mins prior to formalin challenge measured up to 5 mins relative to control; type: functional; in short: as §2
Mus musculus [14] = test: Analgesic activity in albino Swiss CD-1 mouse assessed as reduction in formalin-induced inflammatory pain at 7.5 mg/kg, ip administered 30 mins prior to formalin challenge measured up to 5 mins relative to control; type: functional; in short: as §2
Mus musculus [15] = test: Analgesic activity in albino Swiss CD-1 mouse assessed as reduction in formalin-induced inflammatory pain at 30 mg/kg, ip administered 30 mins prior to formalin challenge measured up to 5 mins relative to control; type: functional; in short: as §2
Mus musculus [16] = test: Analgesic activity in albino Swiss CD-1 mouse assessed as reduction in formalin-induced inflammatory pain at 7.5 mg/kg, ip administered 30 mins prior to formalin challenge measured for 15 to 30 mins relative to control; type: functional; parameters: scale not given: the % may be the effect or the level left; details: route intraperitoneal; in short: as §2
Mus musculus [17] = test: Analgesic effect in ip dosed albino Swiss CD-1 mouse assessed as inhibition of acetic acid-induced writhing administered 30 mins prior to acetic acid challenge measured for 30 mins; type: functional; details: albino Swiss CD-1, ip
In short: (§3)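 Male CD-1 mice (18–25 g), habituated 30 min in beakers, dosed ip (0.5% methylcellulose, 10 ml/kg) 30 min before ip 0.9% acetic acid in saline (10 ml/kg). Writhes counted for 30 min by blinded observers. Effect is % reduction versus vehicle group; ED50 by log-probit; mean ± SEM.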

Mus musculus [18] = test: Analgesic effect in albino Swiss CD-1 mouse assessed as inhibition of acetic acid-induced writhing at 20 mg/kg, ip administered 30 mins prior to acetic acid challenge measured for 30 mins relative to control; type: functional; parameters: scale not given: the % may be the effect or the level left; details: route intraperitoneal; in short: as §3
Mus musculus [19] = test: Analgesic effect in albino Swiss CD-1 mouse assessed as inhibition of acetic acid-induced writhing at 15 mg/kg, ip administered 30 mins prior to acetic acid challenge measured for 30 mins relative to control; type: functional; parameters: scale not given: the % may be the effect or the level left; details: route intraperitoneal; in short: as §3
Mus musculus [20] = test: Analgesic effect in albino Swiss CD-1 mouse assessed as inhibition of acetic acid-induced writhing at 30 mg/kg, ip administered 30 mins prior to acetic acid challenge measured for 30 mins relative to control; type: functional; parameters: scale not given: the % may be the effect or the level left; details: route intraperitoneal; in short: as §3
[21] = Inhibition of mouse GAT4-mediated [3H]GABA uptake stably transfected in HEK293 cells; type: cell-based
[22] = target: T1, Sodium- and chloride-dependent GABA transporter 1 (Mus musculus, UniProt P31648); test: Binding affinity to mouse GAT1 stably transfected in HEK293 cells by NO-711 binding assay; type: cell-based
[23] = target: T1, Sodium- and chloride-dependent GABA transporter 1; test: Inhibition of mouse GAT1-mediated [3H]GABA uptake stably transfected in HEK293 cells; type: cell-based
Mus musculus [24] = test: Antinociceptive activity in albino Swiss CD-1 mouse assessed as prolongation of latency time at 30 mg/kg, ip administered 30 mins prior to test by hot plate test; type: functional, organism-based; parameters: dose 30 mg/kg
In short: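 Male CD-1 mice given compound ip in 0.5% methylcellulose 30 min before placement on a plate held at 55–56 °C. Latency to hind-paw licking or jumping timed, 30 s cut-off. Compared with vehicle by ANOVA.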

Mus musculus [25] = test: Antinociceptive activity against formalin-induced inflammatory pain in albino Swiss CD-1 mouse assessed as duration of licking response at 30 mg/kg, ip administered 30 mins prior to formalin challenge measured for 15 to 30 mins (reference value: 78.8 +/- 15.9 seconds); type: functional; details: route intraperitoneal; in short: as §2
Mus musculus [26] = test: Antinociceptive activity against formalin-induced inflammatory pain in albino Swiss CD-1 mouse assessed as duration of licking response at 30 mg/kg, ip administered 30 mins prior to formalin challenge measured up to 5 mins (reference value: 34.8 +/- 9.4 seconds); type: functional; details: route intraperitoneal; in short: as §2
Mus musculus [27] = test: Analgesic effect in albino Swiss CD-1 mouse assessed as inhibition of acetic acid-induced writhing at 7.5 mg/kg, ip administered 30 mins prior to acetic acid challenge measured for 30 mins relative to control; type: functional; parameters: scale not given: the % may be the effect or the level left; details: route intraperitoneal; in short: as §3
Mus musculus [28] = test: Analgesic effect in albino Swiss CD-1 mouse assessed as inhibition of acetic acid-induced writhing at 3.75 mg/kg, ip administered 30 mins prior to acetic acid challenge measured for 30 mins relative to control; type: functional; parameters: scale not given: the % may be the effect or the level left; details: route intraperitoneal; in short: as §3
Mus musculus [29] = test: Analgesic activity in ip dosed albino Swiss CD-1 mouse assessed as reduction in formalin-induced inflammatory pain administered 30 mins prior to formalin challenge measured for 15 to 30 mins; type: functional; details: albino Swiss CD-1, ip; in short: as §2
Mus musculus [30] = test: Analgesic activity in ip dosed albino Swiss CD-1 mouse assessed as reduction in formalin-induced inflammatory pain administered 30 mins prior to formalin challenge measured up to 5 mins; type: functional; details: albino Swiss CD-1, ip; in short: as §2

Row | IC50 [21] [µM] | Ki [22] [µM] | Compound | Activity (Mus musculus [1]) | Time (Mus musculus [2]) [s] | Time (Mus musculus [3]) [s] | Time (Mus musculus [4]) [s] | Time (Mus musculus [5]) [s] | Time (Mus musculus [6]) [s] | Time (Mus musculus [7]) [s] | Time (Mus musculus [8]) [s] | Time (Mus musculus [9]) [s] | Time (Mus musculus [10]) [s] | Activity (Mus musculus [11]) [%] | Activity (Mus musculus [12]) [%] | Activity (Mus musculus [15]) | Activity (Mus musculus [16]) [%] | ED50 (Mus musculus [17]) [mg/kg] | Activity (Mus musculus [19]) [%] | Activity (Mus musculus [20]) [%] | Activity (Mus musculus [24]) | further results
1 | 26.3 | 11.5 | O=C(NCc1ccc(F)cc1)C(CCO)N1CCC(=C(c2ccccc2)c2ccccc2)CC1 (centres undefined) | Non-toxic | 60 | 60 | 60 | 24 | 17.8 | 30.9 | 58.1 | 50.4 | 59.9 | 78.5 | 84.1 | inactive | 72.3 | 18.1 | 28.9 | 79.4 | inactive | Activity (Mus musculus [13]): inactive; Activity (Mus musculus [14]): inactive; Activity (Mus musculus [18]): 69.9%; IC50 [23]: 9.77 µM
2 | – | – | COc1ccc(C(OCCN2CCC[C@H](C(=O)O)C2)(c2ccc(OC)cc2)c2ccc(OC)cc2)cc1 | – | 59 | 56.3 | 59.6 | – | – | – | – | – | – | 39.5 | – | inactive | – | 7.1 | 70.5 | – | inactive | Time (Mus musculus [25]): 47.7 s; Time (Mus musculus [26]): 35.6 s; Activity (Mus musculus [27]): 62.7%; Activity (Mus musculus [28]): 23.3%
3 | 33.1 | 9.12 | O=C(NCc1ccccc1)C(CCO)N1CCC(=C(c2ccccc2)c2ccccc2)CC1 (centres undefined) | Non-toxic | 60 | 60 | 60 | 16.3 | 39.6 | 75.1 | 27.7 | 31 | 39 | 85.4 | 64.5 | – | 32.7 | – | – | 29.8 | inactive | ED50 (Mus musculus [29]): 11.1 mg/kg; Activity (Mus musculus [13]; route intraperitoneal): 44%; Activity (Mus musculus [14]; route intraperitoneal): 29.6%; Activity (Mus musculus [15]; route intraperitoneal): 50%; ED50 (Mus musculus [30]): 27.1 mg/kg; IC50 [23]: 14.8 µM
